# Source: paper PMC10238757 (Pharmacology Research & Perspectives, 2023)
# Legend:
# Multiple ascending dose = type: in vivo, human; settings: for half-life / AUC(0-t) / Cmax / concentration at 24 h / Tmax / concentration at 168 h: human, plasma, oral; for Cmax: C max; for Cmax / concentration at 24 h / concentration at 168 h: ng/mL GM (%CVb); for concentration at 24 h / concentration at 168 h: C trough; for Tmax: t max, h median (range)
# How it was run: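 Healthy participants, double-blind and placebo-controlled, cohorts of 10 randomized 7:3. Oral doses after a moderate-fat meal: 25–100 mg QD for 14 days (18 days at top dose), or 500 mg QW ×3. Trough taken pre-dose at end of interval (24 h QD, 168 h QW). Plasma followed to 360 h; LLOQ 10 ng/mL. Non-compartmental PK; accumulation ratios Day 14, 15 or 18 vs Day 1; geometric means with CVb.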
# [1] = Relative bioavailability and food effect; type: in vivo, human; settings: 100 mg; for Tmax: human, plasma, oral, Median t max
# How it was run: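 Open-label, single-dose, 3-period cross-over; 17 healthy participants; washout ≥24 days. Each received 100 mg oral as PiB fed, tablet fed or tablet fasted. Overnight fast ≥9.5 h before and ≥4 h after dosing; fed arms got a moderate-fat meal 25 min pre-dose. Non-compartmental PK. Log_e PK parameters fitted by mixed-effect models (fed/fasted, tablet/PiB fixed; participant random). Back-transformed 90% CIs for AUC_0‐24, AUC_0‐∞, Cmax.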
# HIV-1 = settings: cited from earlier work
# healthy participants = assay: Safety and tolerability, relative bioavailability and food effect; type: in vivo, human
# How it was run: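 AEs in healthy participants given oral test compound or placebo, recorded with grade and relation to treatment. Laboratory analyses, clinical parameters and suicidality were also monitored. Observation ran 360 h after dosing. Summaries were descriptive, with no formal statistics; parts 1–2 blinded and placebo-controlled, part 3 open-label.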
structure (smiles),measurement,setting,value
C=C(C)[C@@H]1CC[C@]2(NCCN3CCS(=O)(=O)CC3)CC[C@]3(C)[C@H](CC[C@@H]4[C@@]5(C)CC=C(C6=CC[C@@](COc7ncccc7C#N)(C(=O)O)CC6)C(C)(C)[C@@H]5CC[C@]43C)[C@@H]12 [GSK'937],Accumulation ratio of C trough GM (%CVb),"Multiple ascending dose; 25 mg QD, Day 14/Day 1",6.58 (31.4)
same,Accumulation ratio of C trough GM (%CVb),"Multiple ascending dose; 50 mg QD, Day 14/Day 1",5.25 (35.7)
same,Accumulation ratio of C trough GM (%CVb),"Multiple ascending dose; 100 mg QD, Day 18/Day 1",9.39 (72.5)
same,accumulation in exposure following repeat dosing,Multiple ascending dose; 500 mg QW (weekly),~ 1.7 fold
same,Accumulation ratio of AUC0-t GM (%CVb),"Multiple ascending dose; 500 mg QW, Day 15/Day 1",1.76 (27.0)
same,Accumulation ratio of C max GM (%CVb),"Multiple ascending dose; 500 mg QW, Day 15/Day 1",1.68 (26.9)
same,Accumulation ratio of C trough GM (%CVb),"Multiple ascending dose; 500 mg QW, Day 15/Day 1",1.82 (33.8)
same,time after final dose at which still detectable,Multiple ascending dose; all part 2 participants,360 h
same,half-life,Multiple ascending dose,72.2 to 85.8 h
same,AUC(0-t),Multiple ascending dose; 25 mg,1.89 µg·h/mL
same,half-life,Multiple ascending dose; 25 mg,85.8 h
same,Cmax,"Multiple ascending dose; 25 mg, 25 mg QD, Day 1",0.132 µg/mL
same,Cmax,"Multiple ascending dose; 25 mg, 25 mg QD, Day 14",0.766 µg/mL
same,concentration at 24 h,"Multiple ascending dose; 25 mg, 25 mg QD, Day 1, 24 h",0.0893 µg/mL
same,concentration at 24 h,"Multiple ascending dose; 25 mg, 25 mg QD, Day 14, 24 h",0.588 µg/mL
same,Tmax,"Multiple ascending dose; 25 mg, 25 mg QD, Day 1",9 h
same,Tmax,"Multiple ascending dose; 25 mg, 25 mg QD, Day 14",6.95 h
same,AUC(0-t),Multiple ascending dose; 50 mg,3.56 µg·h/mL
same,half-life,Multiple ascending dose; 50 mg,72.2 h
same,Cmax,"Multiple ascending dose; 50 mg, 50 mg QD, Day 1",0.232 µg/mL
same,Cmax,"Multiple ascending dose; 50 mg, 50 mg QD, Day 14",1.15 µg/mL
same,concentration at 24 h,"Multiple ascending dose; 50 mg, 50 mg QD, Day 1, 24 h",0.189 µg/mL
same,concentration at 24 h,"Multiple ascending dose; 50 mg, 50 mg QD, Day 14, 24 h",0.99 µg/mL
same,Tmax,"Multiple ascending dose; 50 mg, 50 mg QD, Day 1",8 h
same,Tmax,"Multiple ascending dose; 50 mg, 50 mg QD, Day 14",7.03 h
same,AUC(0-t),Multiple ascending dose; 100 mg,5.89 µg·h/mL
same,half-life,Multiple ascending dose; 100 mg,78.5 h
same,Cmax,"Multiple ascending dose; 100 mg, 100 mg QD, Day 1",0.375 µg/mL
same,Cmax,"Multiple ascending dose; 100 mg, 100 mg QD, Day 14",2.68 µg/mL
same,Cmax,"Multiple ascending dose; 100 mg, 100 mg QD, Day 18",2.75 µg/mL
same,concentration at 24 h,"Multiple ascending dose; 100 mg, 100 mg QD, Day 1, 24 h",0.272 µg/mL
same,concentration at 24 h,"Multiple ascending dose; 100 mg, 100 mg QD, Day 14, 24 h",2.42 µg/mL
same,concentration at 24 h,"Multiple ascending dose; 100 mg, 100 mg QD, Day 18, 24 h",2.46 µg/mL
same,Tmax,"Multiple ascending dose; 100 mg, 100 mg QD, Day 1",9 h
same,Tmax,"Multiple ascending dose; 100 mg, 100 mg QD, Day 14",7.49 h
same,Tmax,"Multiple ascending dose; 100 mg, 100 mg QD, Day 18",9.01 h
same,half-life,Multiple ascending dose; 500 mg,74.5 h
same,Cmax,"Multiple ascending dose; 500 mg, 500 mg QW, Day 1",1.11 µg/mL
same,Cmax,"Multiple ascending dose; 500 mg, 500 mg QW, Day 8",2.32 µg/mL
same,Cmax,"Multiple ascending dose; 500 mg, 500 mg QW, Day 15",1.86 µg/mL
same,concentration at 168 h,"Multiple ascending dose; 500 mg, 500 mg QW, Day 1, 168 h",0.251 µg/mL
same,concentration at 168 h,"Multiple ascending dose; 500 mg, 500 mg QW, Day 8, 168 h",0.498 µg/mL
same,concentration at 168 h,"Multiple ascending dose; 500 mg, 500 mg QW, Day 15, 168 h",0.455 µg/mL
same,Tmax,"Multiple ascending dose; 500 mg, 500 mg QW, Day 1",9.88 h
same,Tmax,"Multiple ascending dose; 500 mg, 500 mg QW, Day 8",10 h
same,Tmax,"Multiple ascending dose; 500 mg, 500 mg QW, Day 15",10 h
same,"increase in C max, tablet versus PiB",[1]; fed,approximately 37%
same,"increase in bioavailability by AUC0-24, tablet versus PiB",[1]; fed,38%
same,"increase in bioavailability by AUC0-∞, tablet versus PiB",[1]; fed,35%
same,Tmax,[1]; 100 mg PiB fed,9 h
same,Tmax,[1]; 100 mg tablet fasted,6 h
same,Tmax,[1]; both tablet and PiB formulations under fed conditions,8 to 9 h
same,exposure in fed versus fasted states,[1]; tablet,> 2 fold
same,potency in vitro,HIV-1,low nanomolar
same,"Abdominal pain, n occurrences (% of cohort)","healthy participants; 100 mg PiB fed, N=15",0
same,"All-cause AEs Grade 2, n occurrences (% of cohort)","healthy participants; 100 mg PiB fed, N=15",0
same,"All-cause AEs Grade 3/4, n occurrences (% of cohort)","healthy participants; 100 mg PiB fed, N=15",0
same,"All-cause AEs, n occurrences (% of cohort)","healthy participants; 100 mg PiB fed, N=15",2 (13)
same,"Constipation, n occurrences (% of cohort)","healthy participants; 100 mg PiB fed, N=15",0
same,"Diarrhea, n occurrences (% of cohort)","healthy participants; 100 mg PiB fed, N=15",0
same,"Drug-related AEs Grade 2, n occurrences (% of cohort)","healthy participants; 100 mg PiB fed, N=15",0
same,"Drug-related AEs Grade 3/4, n occurrences (% of cohort)","healthy participants; 100 mg PiB fed, N=15",0
same,"Drug-related AEs, n occurrences (% of cohort)","healthy participants; 100 mg PiB fed, N=15",0
same,"Headache, n occurrences (% of cohort)","healthy participants; 100 mg PiB fed, N=15",0
same,"MDSD, n occurrences (% of cohort)","healthy participants; 100 mg PiB fed, N=15",0
same,"Abdominal pain, n occurrences (% of cohort)","healthy participants; 100 mg tablet fasted, N=15",0
same,"All-cause AEs Grade 2, n occurrences (% of cohort)","healthy participants; 100 mg tablet fasted, N=15",2 (13)
same,"All-cause AEs Grade 3/4, n occurrences (% of cohort)","healthy participants; 100 mg tablet fasted, N=15",0
same,"All-cause AEs, n occurrences (% of cohort)","healthy participants; 100 mg tablet fasted, N=15",7 (40)
same,"Constipation, n occurrences (% of cohort)","healthy participants; 100 mg tablet fasted, N=15",0
same,"Diarrhea, n occurrences (% of cohort)","healthy participants; 100 mg tablet fasted, N=15",0
same,"Drug-related AEs Grade 2, n occurrences (% of cohort)","healthy participants; 100 mg tablet fasted, N=15",0
same,"Drug-related AEs Grade 3/4, n occurrences (% of cohort)","healthy participants; 100 mg tablet fasted, N=15",0
same,"Drug-related AEs, n occurrences (% of cohort)","healthy participants; 100 mg tablet fasted, N=15",0
same,"Headache, n occurrences (% of cohort)","healthy participants; 100 mg tablet fasted, N=15",2 (13)
same,"MDSD, n occurrences (% of cohort)","healthy participants; 100 mg tablet fasted, N=15",0
same,"Abdominal pain, n occurrences (% of cohort)","healthy participants; 100 mg tablet fed, N=17",0
same,"All-cause AEs Grade 2, n occurrences (% of cohort)","healthy participants; 100 mg tablet fed, N=17",3 (12)
same,"All-cause AEs Grade 3/4, n occurrences (% of cohort)","healthy participants; 100 mg tablet fed, N=17",0
same,"All-cause AEs, n occurrences (% of cohort)","healthy participants; 100 mg tablet fed, N=17",7 (24)
same,"Constipation, n occurrences (% of cohort)","healthy participants; 100 mg tablet fed, N=17",0
same,"Diarrhea, n occurrences (% of cohort)","healthy participants; 100 mg tablet fed, N=17",0
same,"Drug-related AEs Grade 2, n occurrences (% of cohort)","healthy participants; 100 mg tablet fed, N=17",0
same,"Drug-related AEs Grade 3/4, n occurrences (% of cohort)","healthy participants; 100 mg tablet fed, N=17",0
same,"Drug-related AEs, n occurrences (% of cohort)","healthy participants; 100 mg tablet fed, N=17",0
same,"Headache, n occurrences (% of cohort)","healthy participants; 100 mg tablet fed, N=17",2 (12)
same,"MDSD, n occurrences (% of cohort)","healthy participants; 100 mg tablet fed, N=17",0
same,AEs considered drug- or treatment-related,healthy participants; part 3,None
same,"changes in laboratory analyses, clinical parameters, or suicidality",healthy participants; part 3,No significant changes
same,deaths or SAEs,healthy participants; part 3,No deaths or SAEs occurred
same,"participants reporting AEs, n of 17",healthy participants; part 3 (41%),7
